Assays:
[1] = system: A2780; assay: Cytotoxicity against human ovarian carcinoma A2780cisR cell line; format: functional, cell-based
Outline: (§1)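 Cells kept in log-phase DMEM with 10% fetal calf serum, penicillin/streptomycin and Glutamax. Seeded at 2000 cells/well and allowed 48 h adhesion at 37 °C, 5% CO2. Exposed 72 h to compound diluted from a DMSO stock into complete medium, final 0.01 to 0.0001 mg/mL, in quadruplicate. Vehicle control contained 1% DMSO. Proliferation read by MTT (1 h, DMSO solubilization, OD 590 nm).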

[2] = system: A2780; assay: Cytotoxicity against human ovarian carcinoma A2780 cell line; format: functional, cell-based; outline: as §1

CARBOPLATIN showed an IC50 [1] of 41.6 µM and an IC50 [2] of 8.2 µM.

With CISPLATIN the IC50 [1] was 7.8 µM and the IC50 [2] was 2.3 µM.

Work on alpha-[Ru(azpy)2(NO3)2] yielded an IC50 [1] of 6.3 µM and an IC50 [2] of 8.5 µM.

Work on alpha-[Ru(azpy)2(cbdca-O,O')] yielded an IC50 [1] of 4.9 µM and an IC50 [2] of 7.2 µM.

For alpha-[Ru(azpy)2(mal)], the IC50 [1] was 6.2 µM and the IC50 [2] was 7.9 µM.

alpha-[Ru(azpy)2Cl2] showed an IC50 [1] of 0.98 µM and an IC50 [2] of 0.85 µM.

In the case of beta-[Ru(azpy)2(NO3)2] CHCl3, the IC50 [1] is reported as 12.1 µM and the IC50 [2] is reported as 9.7 µM.

Substance beta-[Ru(azpy)2Cl2] CHCl3 has an IC50 [1] of 7.3 µM and an IC50 [2] of 1.6 µM.

— ChEMBL document CHEMBL1136783, “New cytotoxic and water-soluble bis(2-phenylazopyridine)ruthenium(II) complexes” (J Med Chem, 2003)
